Measured values published in ChEMBL document CHEMBL3045864, “Fungistatic activity of bicyclo[4.3.0]-γ-lactones” (J Agric Food Chem, 2011).
≈ marks a conversion by molar mass, not a printed value.

Legend:
Type in all cases: functional, organism-based
[1] = system: Fusarium culmorum; assay: Fungistatic activity against Fusarium culmorum AM 282 assessed as effect on diameter of fungal growth zone
In short: (§1)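 Agar dilution growth-zone assay. Lactones in DMSO were mixed into sterilized potato dextrose agar (0.01 mL DMSO per 1 mL agar) at final concentrations of 50–300 μg/mL. A fungal mycelium plug was placed on the agar and grown at 27 °C and 60–80% relative humidity. Growth-zone diameters were measured once DMSO-only control colonies reached 5.5–6.0 cm. Inhibition = (1 − Da/Db) × 100%. IC50 was taken from four concentrations, each run in triplicate. DDAC served as reference.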

[2] = system: Fusarium oxysporum; assay: Fungistatic activity against Fusarium oxysporum AM 13 assessed as effect on diameter of fungal growth zone; in short: as §1
[3] = system: Penicillium citrinum; assay: Fungistatic activity against Penicillium citrinum AM 354 assessed as effect on diameter of fungal growth zone; in short: as §1
[4] = system: Fusarium tricinctum; assay: Fungistatic activity against Fusarium tricinctum AM 16 assessed as effect on diameter of fungal growth zone; in short: as §1
[5] = system: Aspergillus ochraceus; assay: Fungistatic activity against Aspergillus ochraceus AM 456 assessed as effect on diameter of fungal growth zone; in short: as §1
[6] = Fusarium culmorum, AM 282, read-out: IC50
[7] = Fusarium oxysporum, AM 13, read-out: IC50

SMILES	IC50 [1, 6]	IC50 [2, 7]	IC50 [3]	IC50 [4]	IC50 [5]	IC50 [1]	IC50 [2]
O=C1OC[C@@H]2CC=CC[C@H]12	171 µg/mL (≈ 1240 µM)	222 µg/mL (≈ 1610 µM)	–	–	–	–	–
O=C1OC[C@@H]2C[C@@H]3O[C@@H]3C[C@H]12	59.7 µg/mL (≈ 387 µM)	51.9 µg/mL (≈ 337 µM)	–	–	–	–	–
O=C1OC[C@@H]2C[C@@H](Br)[C@H](Br)C[C@H]12	90.5 µg/mL (≈ 304 µM)	47.5 µg/mL (≈ 159 µM)	–	–	–	–	–
O=C1OC[C@@H]2CCCC[C@H]12	169 µg/mL (≈ 1210 µM)	261 µg/mL (≈ 1860 µM)	–	–	–	–	–
CC1(C)OC(=O)[C@@H]2CCCC[C@@H]21	121 µg/mL (≈ 717 µM)	162 µg/mL (≈ 965 µM)	–	–	–	–	–
O=C1OC(=O)[C@@H]2CC=CC[C@H]12	310 µg/mL (≈ 2040 µM)	220 µg/mL (≈ 1450 µM)	> 350 µg/mL	289 µg/mL (≈ 1900 µM)	287 µg/mL (≈ 1880 µM)	–	–
O=C1OC[C@H]2CCC[C@H](Br)[C@@H]12 (racemic)	133 µg/mL (≈ 608 µM)	184 µg/mL (≈ 840 µM)	282 µg/mL (≈ 1290 µM)	173 µg/mL (≈ 791 µM)	244 µg/mL (≈ 1120 µM)	–	–
CC1(C)OC(=O)[C@@H]2CCCC[C@@H]21 (racemic)	–	–	292 µg/mL (≈ 1730 µM)	213 µg/mL (≈ 1260 µM)	160 µg/mL (≈ 949 µM)	134.5 µg/mL (≈ 799 µM)	179.1 µg/mL (≈ 1060 µM)
O=C1OC[C@H]2CC=CC[C@@H]12 (racemic)	184 µg/mL (≈ 1330 µM)	282 µg/mL (≈ 2040 µM)	> 350 µg/mL	221 µg/mL (≈ 1600 µM)	171 µg/mL (≈ 1240 µM)	–	–
O=C1OC[C@H]2C[C@H]3O[C@H]3C[C@@H]12 (racemic)	90.4 µg/mL (≈ 586 µM)	72.2 µg/mL (≈ 468 µM)	312 µg/mL (≈ 2030 µM)	156 µg/mL (≈ 1020 µM)	141 µg/mL (≈ 915 µM)	–	–
O=C1OC[C@H]2C[C@@H](Br)[C@H](Br)C[C@@H]12 (racemic)	81.5 µg/mL (≈ 274 µM)	30.1 µg/mL (≈ 101 µM)	306 µg/mL (≈ 1030 µM)	110 µg/mL (≈ 371 µM)	219 µg/mL (≈ 735 µM)	–	–
O=C1OC[C@@H]2C[C@@H](Br)[C@H](O)C[C@H]12 (racemic)	172 µg/mL (≈ 733 µM)	141 µg/mL (≈ 600 µM)	292 µg/mL (≈ 1240 µM)	211 µg/mL (≈ 898 µM)	141 µg/mL (≈ 599 µM)	–	–
O=C1OC[C@H]2CCCC[C@@H]12 (racemic)	147 µg/mL (≈ 1050 µM)	314 µg/mL (≈ 2240 µM)	> 350 µg/mL	222 µg/mL (≈ 1580 µM)	187 µg/mL (≈ 1330 µM)	–	–
CC1(C)OC(=O)[C@H]2CC=CC[C@H]21 (racemic)	183 µg/mL (≈ 1100 µM)	188 µg/mL (≈ 1130 µM)	274 µg/mL (≈ 1650 µM)	205 µg/mL (≈ 1230 µM)	159 µg/mL (≈ 958 µM)	–	–
CC1(C)OC(=O)[C@H]2C[C@H]3O[C@H]3C[C@H]21 (racemic)	142 µg/mL (≈ 777 µM)	95.3 µg/mL (≈ 523 µM)	> 350 µg/mL	180 µg/mL (≈ 991 µM)	142 µg/mL (≈ 780 µM)	–	–
CC1(C)OC(=O)[C@H]2C[C@@H](Br)[C@H](Br)C[C@H]21 (racemic)	155 µg/mL (≈ 474 µM)	80.2 µg/mL (≈ 246 µM)	255 µg/mL (≈ 782 µM)	191 µg/mL (≈ 586 µM)	121 µg/mL (≈ 371 µM)	–	–
CC1(C)OC(=O)[C@H]2C[C@@H](O)[C@H](Br)C[C@H]21 (racemic)	166 µg/mL (≈ 632 µM)	170 µg/mL (≈ 648 µM)	212 µg/mL (≈ 806 µM)	162 µg/mL (≈ 617 µM)	220 µg/mL (≈ 838 µM)	–	–
O=C1OCC2CCC(O)CC12 (racemic)	121 µg/mL (≈ 773 µM)	127 µg/mL (≈ 811 µM)	> 350 µg/mL	161 µg/mL (≈ 1030 µM)	212 µg/mL (≈ 1360 µM)	–	–
O=C1OC(=O)C2CCCCC12 (racemic)	292 µg/mL (≈ 1890 µM)	240 µg/mL (≈ 1560 µM)	> 350 µg/mL	303 µg/mL (≈ 1960 µM)	342 µg/mL (≈ 2220 µM)	–	–
CCCCCCCCCC[N+](C)(C)CCCCCCCCCC.[Cl-] [DIDECYLDIMETHYLAMMONIUM CHLORIDE]	24.5 µg/mL	24.2 µg/mL	41.6 µg/mL	27.9 µg/mL	51.3 µg/mL	–	–
